The list is not random: actives were taken first. Their share in the collection is about 1.8%.
CCR6 antag: CCR6 (human) receptor antagonism; P51684; CHO-K1 CCR6 PathHunter beta-arrestin, luminescence, CCL20-stimulated; inhibition, % at 20 µM; hit rate 0.49% among 340,000; AID 493098;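 active = compounds whose inhibition of the agonist-driven luminescence signal at 20 µM reaches about 50%, limit read from the data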;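 note: cells stimulated with CCL20 at 14 nM final; plate controls were DMSO with CCL20 for no effect and DMSO without agonist for full effect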
Target sequence (P51684 whole entry, looked up): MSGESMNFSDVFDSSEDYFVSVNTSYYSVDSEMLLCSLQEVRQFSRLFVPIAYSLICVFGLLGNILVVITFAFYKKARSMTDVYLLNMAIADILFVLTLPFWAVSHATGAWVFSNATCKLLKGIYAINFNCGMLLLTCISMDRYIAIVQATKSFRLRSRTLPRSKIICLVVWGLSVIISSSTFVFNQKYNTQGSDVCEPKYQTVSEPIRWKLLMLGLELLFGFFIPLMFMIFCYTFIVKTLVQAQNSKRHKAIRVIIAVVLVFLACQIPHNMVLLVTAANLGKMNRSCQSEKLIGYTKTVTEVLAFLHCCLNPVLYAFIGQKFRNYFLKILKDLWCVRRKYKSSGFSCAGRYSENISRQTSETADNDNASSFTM
CXCR6 inh: CXCR6 (human) receptor inhibition; inhibition, % at 20 µM; AID 602244; CHO-K1 PathHunter CXCR6 beta-arrestin, luminescence; hit rate 0.36% among 360,000; in the data active = inhibition above about 34%, passing the limit was not always enough;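 note: antagonist mode with CXCL16 agonist at 10 nM final; 0% = 10 nM CXCL16 with DMSO and 100% = unstimulated wells without agonist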
Target sequence (O00574 whole entry, looked up): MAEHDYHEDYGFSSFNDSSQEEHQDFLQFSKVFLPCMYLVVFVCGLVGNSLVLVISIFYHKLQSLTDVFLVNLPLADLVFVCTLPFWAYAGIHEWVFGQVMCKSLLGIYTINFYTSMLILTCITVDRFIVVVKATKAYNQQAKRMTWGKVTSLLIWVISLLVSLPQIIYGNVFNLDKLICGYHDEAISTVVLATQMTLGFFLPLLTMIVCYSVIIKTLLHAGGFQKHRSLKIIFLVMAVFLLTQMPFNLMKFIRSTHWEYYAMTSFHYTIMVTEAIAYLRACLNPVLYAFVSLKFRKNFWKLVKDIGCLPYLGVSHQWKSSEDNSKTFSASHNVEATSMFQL
Beta2AR agonist: agonists of human beta-2 adrenergic receptor inducing internalization; P07550; Am2.2-beta2AR cells, FAP receptor internalization, flow cytometry; response, % (no concentration beside the values); hit rate 0.43% among 340,000; AID 504454;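 active = response above a set limit, near 3 SD of response in nonfluorescent compounds, cut at about 42% in these data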
APJ antag: APJ receptor antagonism; CHO-K1 APJ beta-arrestin complementation, luminescence; inhibition, % at 20 µM; hit rate 0.32% among 330,000; AID 2521;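 active = inhibition above about 40% at 20 µM, limit read from the data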;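 note: cells challenged with 10 nM apelin-13 agonist together with compound; plate controls were apelin-13 plus DMSO wells for no effect and DMSO wells lacking apelin-13 for full effect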
APJ agonist: activates the human apelin receptor APJ; P35414; CHO-K1 APJ PathHunter beta-arrestin, luminescence; 0% DMSO wells, 100% apelin; activation, % at 20 µM; hit rate 0.11% among 330,000;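 active = activation more than six SD over the plate average, tested at 20 µM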;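 note: 0% = DMSO alone and 100% = apelin-13 at 10 nM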
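Assay system: CHO-K1 APJ beta-arrestin complementation cell line / Compound: single test compound dose, 20 µM final, 1% DMSO / Times: overnight seeding, 90 min compound at 25 °C, 1 h detection / Technique: beta-gal luminescence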
EBI2 block: antagonists of human EBI2 receptor. EBI2 beta-arrestin recruitment, luminescence, 7a,25-OHC stimulated. inhibition, % at 5 µM. P32249. hit rate 0.81% among 360,000; in the data active = inhibition above about 38%;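 note: enzyme fragment complementation signal reports receptor beta-arrestin coupling in cells; 0% = agonist plus DMSO wells and 100% = wells without agonist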
CXCR6 antag conf: confirmation of human CXCR6 receptor antagonists. hit rate 65% among 700. shares compounds with CXCR6 inh. inhibition, % at 20 µM. AID 602409. CHO-K1 CXCR6 PathHunter beta-arrestin, luminescence;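 active = mean inhibition over four retests above 40%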;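 note: receptor stimulated with 10 nM CXCL16 agonist; beta-galactosidase fragment complementation upon beta-arrestin recruitment to receptor; plate controls were CXCL16 plus DMSO for no effect and DMSO without CXCL16 for full effect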
Starred values were filed as active, the others as inactive; . = not tested or not shown.

SMILES | CCR6 antag | CXCR6 inh | Beta2AR agonist | APJ antag | APJ agonist | EBI2 block | CXCR6 antag conf
CC(Oc1cccc(Br)c1)C(=O)NNC(=O)c1ccccn1 (configuration not stated) | 48.1 | 52.1* | 5.3 | 14.9 | -4.1 | -5.6 | 55.9*
CCC[n+]1c(C)sc2c3c(ccc21)CCCC3 | 25.1 | 41.8* | 6.6 | 28.5 | -0.9 | 1.0 | 2.0
Cc1cc(C)cc(NC(=O)C(NCC2CCCO2)c2ccccc2)c1 (configuration not stated) | 7.9 | 60.2* | -7.6 | -14.7 | -3.3 | 5.2 | 10.3
CCOC(=O)c1cc([N+](=O)[O-])c([N+](=O)[O-])cc1NC(C)=O | . | 67.4* | 73.7* | . | . | 12.5 | 63.9*
Cc1nc2c(OCc3cccc(Cl)c3)cccn2c1N(C)Cc1cccs1 | . | 12.8 | . | . | . | 22.1 | .
Cc1ccc(C(=O)CCC(=O)OCC(=O)NNC(=O)c2ccc([N+](=O)[O-])cc2)cc1 | 12.1 | 5.3 | -0.6 | -8.2 | -1.7 | -8.8 | .
COC(=O)c1ccc2c(c1)C(C)(C)C(/C=C/c1ccc(OC)c(OC)c1OC)=[N+]2C | 55.5* | 76.9* | 57.1* | 1.8 | -1.5 | 21.1 | 101.9*
Cc1ccc(F)c(C(=O)N2CCCC(C)(C(=O)NS(=O)(=O)C3CC3)C2)c1F (configuration not stated) | . | -13.3 | . | . | . | 3.2 | .
CC(O)CN(CC(C)O)c1ccc2c(c1)Cc1cc([N+](=O)[O-])ccc1-2 (configuration not stated) | 55.4* | 37.9* | -33.7 | . | . | 10.5 | 41.3*
Cc1ccc(NC(=S)NCc2ccccn2)cc1 | -1.7 | -4.5 | 5.3 | -11.2 | -1.2 | -5.7 | .
N#C/C(=C/c1ccc(-c2ccc([N+](=O)[O-])cc2)o1)C(=O)Nc1nc(-c2cccs2)cs1 | 67.7* | 48.5* | 2.9 | . | . | 9.1 | 44.2*
Cc1cccc(NC(=S)N/N=C/c2ccc([N+](=O)[O-])s2)c1 | . | 56.2* | -0.9 | 17.5 | -5.2 | 31.5 | 53.1*
O=C(CN1CCN(c2ccccc2O)CC1)Nc1cc(S(=O)(=O)N2CCCC2)ccc1Cl | 18.2 | -3.3 | 4.9 | -4.7 | 1.9 | -15.0 | .
CCCCNC(=O)C1(C)CCCCN1C(=O)c1oc2ccccc2c1C (configuration not stated) | . | -3.0 | . | . | . | 0.7 | .
Nc1nc(COc2ccccc2)cs1 | -13.1 | 59.3* | -0.8 | 14.4 | -4.3 | -10.6 | 3.0
CSc1ccccc1C(=O)N1CCc2ccc(NC(=O)c3ccccn3)cc2C1 | . | -10.7 | . | . | . | -3.3 | .
COc1ccc(-c2c(C(=O)c3ccccc3)[nH]c(N)c2C(=O)c2ccccc2)cc1OC | . | 41.5* | . | . | . | 3.1 | 41.2*
Cc1ccc(P(=O)(c2ccc(C)cc2)[C@@H](NC(c2ccccc2)c2ccccc2)c2ccccc2)cc1 | . | 40.9* | . | . | . | 27.1 | 41.1*
O=C(c1ccccc1)c1ccccc1N1C(=O)C=CC1=O | . | 73.6* | -15.6 | 26.7 | 1.2 | 4.0 | 16.0
CC12CCC(=O)C=C1CCC1C2CCC2(C)C1CC1C3C(=O)N(Cc4ccccc4)C(=O)C3CC(=O)C12 (configuration not stated) | 18.0 | 12.9 | 3.9 | . | . | 9.7 | .
CCCCOc1ccc(C(=O)NNC(=S)NC(=O)CC)cc1 | 67.8* | 56.8* | 1.1 | . | . | 5.9 | 66.9*
CN1CCC(N(C)C(=O)c2ccc(Cl)c(S(=O)(=O)Nc3cc(Cl)ccc3Cl)c2)CC1 | -1.2 | 0.8 | -4.7 | 18.6 | -2.2 | 4.3 | .
CCOC(=O)C1(Cc2ccc(Cl)cc2)CCN(Cc2ccon2)CC1 | 3.8 | 69.5* | -4.2 | 19.3 | -0.8 | -11.8 | 4.7
COC(=O)c1cc2nc(-c3ccc(OC)c(OC)c3)cc(C(F)(F)F)n2n1 | 3.8 | 5.6 | -2.0 | 20.8 | -0.4 | -1.0 | .
CCc1ccc(-c2cc(C(=O)NCCCn3ccnc3)c3ccccc3n2)s1 | . | . | . | 5.0 | -0.1 | . | .
SMILES | CCR6 antag | CXCR6 inh | Beta2AR agonist | APJ antag | APJ agonist | EBI2 block | CXCR6 antag conf
O/N=C1/CCCCC1c1ccccn1 (configuration not stated) | 15.9 | 57.2* | -1.5 | 5.8 | 6.1 | -0.4 | -3.4
CCc1ccc2c(c1)/C(=C/C(=O)c1cccs1)C(=O)N2 | 44.7 | 40.6* | 78.1* | -1.5 | 2.8 | 66.6* | 24.8
CN(N=Cc1ccccc1O)c1ccc2ccccc2n1 | . | 6.1 | . | . | . | 28.4 | .
CN1CCN(C(=O)/C=C/c2ccc3c(c2)OCO3)CC1 | 20.0 | -11.4 | -2.9 | -12.6 | 7.3 | 37.1 | .
O=C(NNC(=O)c1cc(-c2ccccc2)nn1-c1ccccc1)c1ccccc1 | . | 45.6* | -7.2 | -9.6 | -5.0 | 15.9 | 40.6*
Cc1sc(Cc2nc(O)cs2)nc1-c1ccccc1 | 32.7 | 51.8* | 2.7 | 44.7* | -9.3 | 5.1 | 38.4
Cc1ccc(-c2cc(C(=O)NCCCn3ccnc3)c3ccccc3n2)s1 | 4.7 | 71.9* | -3.9 | -14.9 | -1.9 | -24.1 | -9.4
O=C(C[C@@H]1C=C[C@@H](NC(=O)C2CC2)[C@@H](CO)O1)NCc1ccccc1Cl | . | . | . | . | . | 0.8 | .
O=C(CCN1C(=O)NC2(CCCC2)C1=O)Nc1ccc(-c2nc3ccccc3s2)cc1 | -3.4 | -6.3 | 40.5 | -4.0 | -2.1 | -9.9 | .
CCCOc1ccc(C(=O)NNC(=S)NC(=O)c2ccccc2)cc1 | 65.0* | 47.3* | -4.8 | 36.5 | -3.4 | 0.2 | 33.0
NNc1ccc2c(C(F)(F)F)cc(C(F)(F)F)nc2n1 | 44.4 | 26.4 | -0.2 | 9.6 | -5.1 | -4.6 | .
CCN1CCN(c2ccc(S(=O)(=O)N3CCCCC3)cc2NC(=O)/C=C/c2ccc(Cl)cc2)CC1 | 30.8 | 8.1 | 35.2 | . | . | 36.2 | .
O=[N+]([O-])c1cc(Cl)c2cccnc2c1O | 23.6 | 14.0 | 2.2 | -22.4 | 2.2 | -1.1 | .
O=C(O)COc1ccc(NC(=O)c2ccc3c(c2)C(=O)N(Cc2ccccc2)C3=O)cc1 | 2.5 | -5.0 | -6.6 | 3.0 | 2.2 | -1.0 | .
CN(C)CCCNC(=O)c1ccccn1 | 12.6 | 10.9 | 7.6 | -3.4 | -1.8 | -9.6 | .
Cc1c(CCCl)c(Cl)n2c(nc3ccccc32)c1C#N | 62.9* | 44.5* | 57.1* | . | . | 66.8* | 39.7
CCCC/C=C1/CCC(CN(C)C)C1=O (configuration not stated) | 51.8* | 34.1* | 16.1 | . | . | -1.5 | 48.2*
CC(=O)OC1CCC2(C)C(CCC3C4CC=C(C(C)=O)C4(C)OC(=O)CC32)C1 (configuration not stated) | . | 50.4* | . | . | . | 51.8* | 45.8*
N#CC(C#N)=C1C=CC=CN1/C(=C\c1ccccc1Cl)C(=O)c1ccccc1 | 116.2* | 92.8* | 105.3* | . | . | 22.3 | 82.5*
